One series relates to HUVEC. Description: Antiproliferative activity against human HUVEC cells after 48 hrs by MTT assay. In kind it is cell-based. For orientation: Tetrazolium dyes change colour on reduction, which living cells bring about.
The test system of another series is MCF7. Description: Antiproliferative activity against human MCF7 cells after 48 hrs by MTT assay. In kind it is functional, cell-based. The settings on record: MCF7, 48 h.
In another series the test system is HCT-116. As to the kind of experiment: Antiproliferative activity against human HCT116 cells after 48 hrs by MTT assay. In kind it is functional, cell-based. The settings on record: HCT-116, 48 h.
In another series the test system is L02. Description: Antiproliferative activity against human L02 cells after 48 hrs by MTT assay. The series is classed as cell-based. The following applies: L02, 48 h.
Series [1] has as its system A549. As to the kind of experiment: Antiproliferative activity against human A549 cells after 48 hrs by MTT assay. The series is classed as functional, cell-based. The following applies: A549, 48 h.
The next series deals with HepG2. Description: Antiproliferative activity against human HepG2 cells after 48 hrs by MTT assay. The following applies: HepG2, 48 h. The series is classed as functional, cell-based.
The test system of series [2] is A549. As to the kind of experiment: Induction of apoptosis in human A549 cells assessed as early apoptotic cells at 3 uM after 24 hrs by Annexin V-APC/7-AAD staining-based FACS analysis (reference value: 5.82%). In kind it is functional. (In flow cytometry, cells or beads pass a laser one at a time.)
Series [3] has as its system A549. Description: Down regulation of cyclin E expression in human A549 cells after 24 hrs by Western blot analysis. The series is classed as functional, cell-based. The method, boiled down: (§1)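 A549 cells (3 × 10^5 per dish) were treated for 24 h and lysed in RIPA buffer; protein was measured by BCA. Lysates were run on 12% SDS-PAGE and blotted to nitrocellulose. Blots were blocked in 5% non-fat milk for 2 h at room temperature, then incubated with primary antibodies in TBST overnight at 4 °C. ECL detection was used, with bands normalized to β-actin (mean ± SD, three experiments).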

Series [4] has as its system A549. As to the kind of experiment: Induction of apoptosis in human A549 cells assessed as necrotic cells at 12 uM after 24 hrs by Annexin V-APC/7-AAD staining-based FACS analysis (reference value: 0.032%). The series is classed as functional.
The test system of series [5] is A549. Description: Induction of apoptosis in human A549 cells assessed as necrotic cells at 3 uM after 24 hrs by Annexin V-APC/7-AAD staining-based FACS analysis (reference value: 0.032%). The series is classed as functional.
Series [6] relates to A549. As to the kind of experiment: Up regulation of p53 expression in human A549 cells at 3 to 12 uM after 24 hrs by Western blot analysis. In kind it is functional, cell-based. In outline:
as §1
On the technique in general: A western blot detects proteins with antibodies after separation by electrophoresis.

Series [7] has as its system A549. Description: Effect on cyclin D expression in human A549 cells at 3 to 12 uM after 24 hrs by Western blot analysis. In kind it is functional, cell-based. The method, boiled down:
as §1

Series [8] relates to A549. Description: Induction of apoptosis in human A549 cells assessed as viable cells at 6 uM after 24 hrs by Annexin V-APC/7-AAD staining-based FACS analysis (reference value: 94.1%). The series is classed as functional. The settings on record: A549, 24 h, read-out: Activity.
For series [9], the system named is A549. Description: Induction of reactive oxygen species generation in human A549 cells by MitoSOX Red dye-based FACS analysis. In kind it is functional, cell-based. The method, boiled down: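 Treated A549 cells were stained with a kit dye that distinguishes ROS(−) and ROS(+) populations. Percentages of each population were measured by flow cytometry.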
The test system of series [10] is A549. As to the kind of experiment: Down regulation of CDK2 expression in human A549 cells after 24 hrs by Western blot analysis. The series is classed as functional, cell-based. The method, boiled down: as §1
The test system of series [11] is A549. Description: Induction of apoptosis in human A549 cells assessed as increase in Bax/Bcl-2 ratio after 24 hrs by Western blot analysis. The series is classed as functional, cell-based. In outline:
as §1

Series [12] can be described thus: Drug uptake in mitochondria of human A549 cells at 2 to 8 uM after 30 mins by MitoTracker Red CMXRos dye-based confocal microscopic analysis. The series is classed as ADME, cell-based. The settings on record: a549, 0.5 h. The method, boiled down:
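Live A549 cells were grown for 2 days in confocal dishes. They were then incubated with compound and MitoTracker Red CMXRos in culture medium for 30 min, and localization was imaged by laser-scanning confocal microscopy.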

Series [13] deals with A549. As to the kind of experiment: Cell cycle arrest in human A549 cells assessed as accumulation at S-phase at 6 uM after 24 hrs by propidium iodide staining-based FACS analysis (reference value: 17.8 %). In kind it is functional.
For series [14], the system named is A549. Description: Induction of apoptosis in human A549 cells assessed as viable cells at 12 uM after 24 hrs by Annexin V-APC/7-AAD staining-based FACS analysis (reference value: 94.1%). The series is classed as functional. The following applies: A549, 24 h, read-out: Activity.
Series [15] concerns A549. As to the kind of experiment: Induction of apoptosis in human A549 cells assessed as increase in cleaved caspase-9 level at 3 to 12 uM after 24 hrs by Western blot analysis. The series is classed as functional, cell-based. In outline: as §1
Series [16] has as its system A549. As to the kind of experiment: Induction of apoptosis in human A549 cells assessed as necrotic cells at 6 uM after 24 hrs by Annexin V-APC/7-AAD staining-based FACS analysis (reference value: 0.032%). The series is classed as functional.
The subject of series [17] is A549. As to the kind of experiment: Effect on CDK1 expression in human A549 cells at 3 to 12 uM after 24 hrs by Western blot analysis. In kind it is functional, cell-based. In outline:
as §1

Series [18] deals with A549. As to the kind of experiment: Induction of apoptosis in human A549 cells assessed as viable cells at 3 uM after 24 hrs by Annexin V-APC/7-AAD staining-based FACS analysis (reference value: 94.1%). The following applies: A549, 24 h, read-out: Activity. In kind it is functional.
For series [19], the system named is A549. Description: Induction of apoptosis in human A549 cells assessed as late apoptotic cells at 3 uM after 24 hrs by Annexin V-APC/7-AAD staining-based FACS analysis (reference value: 0.01%). The series is classed as functional.
Series [20] relates to A549. As to the kind of experiment: Induction of apoptosis in human A549 cells assessed as early apoptotic cells at 12 uM after 24 hrs by Annexin V-APC/7-AAD staining-based FACS analysis (reference value: 5.82%). In kind it is functional.
For series [21], the system named is A549. Description: Cell cycle arrest in human A549 cells assessed as accumulation at S-phase at 3 uM after 24 hrs by propidium iodide staining-based FACS analysis (reference value: 17.8 %). In kind it is functional.
Series [22] relates to A549. As to the kind of experiment: Induction of apoptosis in human A549 cells assessed as late apoptotic cells at 6 uM after 24 hrs by Annexin V-APC/7-AAD staining-based FACS analysis (reference value: 0.01%). The series is classed as functional.
Series [23] has as its system A549. As to the kind of experiment: Induction of apoptosis in human A549 cells assessed as late apoptotic cells at 12 uM after 24 hrs by Annexin V-APC/7-AAD staining-based FACS analysis (reference value: 0.01%). The series is classed as functional.
In series [24] the test system is A549. Description: Cell cycle arrest in human A549 cells assessed as accumulation at S-phase at 12 uM after 24 hrs by propidium iodide staining-based FACS analysis (reference value: 17.8 %). The series is classed as functional.
For series [25], the system named is A549. Description: Induction of apoptosis in human A549 cells assessed as increase in cleaved caspase-3 level at 3 to 12 uM after 24 hrs by Western blot analysis. The series is classed as functional, cell-based. The method, boiled down: as §1
The subject of series [26] is A549. Description: Induction of apoptosis in human A549 cells assessed as early apoptotic cells at 6 uM after 24 hrs by Annexin V-APC/7-AAD staining-based FACS analysis (reference value: 5.82%). The series is classed as functional.
Series [27] concerns A549. As to the kind of experiment: Effect on cyclin B expression in human A549 cells at 3 to 12 uM after 24 hrs by Western blot analysis. In kind it is functional, cell-based. In outline: as §1
The test system of series [28] is A549. As to the kind of experiment: Up regulation of p21 expression in human A549 cells at 3 to 12 uM after 24 hrs by Western blot analysis. In kind it is functional, cell-based. In outline:
as §1

Active and inactive are the calls of the source. The calls are words filed in the database; no cut-off is given here.

As usually defined, the IC50 is the concentration at which inhibition is half-maximal. Low readings indicate greater potency, high ones weaker potency. `N#CC1=C(N)Oc2c(c3nc4ccccc4nc3c3ccccc23)C12C(=O)N(Cc1cnnn1-c1ccc(S(N)(=O)=O)cc1)c1ccccc12` (stereo unspecified): the half-maximal inhibitory concentration (IC50) in the series with HUVEC is above 50 µM; with MCF7, above 50 µM; in the series on HCT-116, 31.2 µM; with L02, above 50 µM; in the series with A549 [1], above 50 µM; with HepG2, 42.2 µM.
Regarding `N#CC1=C(N)Oc2c(N)cc3nc4ccccc4nc3c2C12C(=O)N(Cc1cnnn1-c1ccc([N+](=O)[O-])cc1)c1ccccc12` (stereo unspecified), the IC50 in the series with HUVEC, in the series on MCF7, in the series with HCT-116, with L02, with A549 [1] and with HepG2 was above 50 µM throughout.
On to `Cc1ccc(Cl)cc1-n1nncc1CN1C(=O)C2(C(C#N)=C(N)Oc3c2c2nc4ccccc4nc2c2ccccc32)c2ccccc21` (stereo unspecified), for which the IC50 with HUVEC, in the series on MCF7, with HCT-116, with L02, in the series on A549 [1] and in the series with HepG2 was above 50 µM in each case.
In the case of `N#CC1=C(N)Oc2c(N)cc3nc4ccccc4nc3c2C12C(=O)N(Cc1cnnn1-c1cccc(C(F)(F)F)c1)c1ccccc12` (stereo unspecified), the Activity in the series with A549 [2] is 8.89%; with A549 [3] it was “Dose-dependent effect”; in the series on A549 [4] it was 3.21%; in the series with A549 [5], 0.052%; in the series with A549 [9] it was “Dose-dependent effect”; in the series on A549 [10] it was “Dose-dependent effect”. Also, the Activity result in the series on A549 [11] is “Dose-dependent effect”; with A549 [13] it was 41.7%; in the series with A549 [16], 0.127%; with A549 [19] it was 0.031%; with A549 [20], 38.5%; with A549 [21], 30.5%. The Activity in the series on A549 [22] is listed as 0.053%; in the series on A549 [23], 2.32%; in the series with A549 [24], 51.1%; with A549 [26], 11.2%. The result in the series with A549 [6], in the series with A549 [15], in the series with A549 [25] and with A549 [28] was Active. For the same compound, the outcome in the series with A549 [7], in the series with A549 [17] and in the series on A549 [27] was inactive. Besides, the viability at 6 µM in the series on A549 [8] came to 88.6%. Also, the IC50 is above 50 µM in the series on HUVEC; 31.6 µM with MCF7; 18.9 µM in the series on HCT-116; 38.1 µM in the series with L02; 5.4 µM in the series with A549 [1]; 15.8 µM in the series with HepG2. Besides, the Drug uptake result in series [12] is listed as “Active”. The viability at 12 µM with A549 [14] came to 55.9%. Further, the viability at 3 µM in the series on A549 [18] came to 91%.

The values above are taken from ChEMBL document CHEMBL4033663, “Design, combinatorial synthesis and biological evaluations of novel 3-amino-1'-((1-aryl-1H-1,2,3-triazol-5-yl)methyl)-2'-oxospiro[benzo[a] pyrano[2,3-c]phenazine-1,3'-indoline]-2-carbonitrile antitumor hybrid molecules” (Eur J Med Chem, 2017).
